Experimental data as given in ChEMBL document CHEMBL1122777, “Effect of tellurium position on the myocardial uptake of radioiodinated 18-iodotellura-17-octadecenoic acid analogues” (1984).

Tests used:
[1] = Ratio of heart to lungs uptake after 30 min was determined in female Fischer rats after [125I]-labeled compound complexed with bovine serum albumin was injected intravenously; type: functional
Procedure, shortened: (§1)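 Female Fischer 344 rats (food and water ad libitum) given the 125I-labelled fatty acid in 6% bovine albumin with 10% final ethanol, filtered, 0.5 mL into a lateral tail vein under ether anaesthesia. Four rats per time point. Tissue activity expressed as % injected dose/g against assayed injectate standards. Mean heart/tissue ratios were calculated from mean %ID/g values.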

Rattus norvegicus [2] = assay: Kidney uptake after 2 hr was determined in female Fischer rats after [125I]-labeled compound complexed with bovine serum albumin was injected intravenously; type: functional
Procedure, shortened: (§2)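 Female Fischer 344 rats (fed ad libitum) under ether anaesthesia received the ¹²⁵I fatty acid in a lateral tail vein. Dose was ~3.8–4.8 μCi per rat (sp act ~125–240 mCi/mmol), given in 0.5 mL 6% bovine albumin (final ethanol 10%) after filtration. Four rats per time point were used. Tissue radioactivity is % injected dose/g, mean with range, calculated against standards of the injected solution.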

Rattus norvegicus [3] = assay: Lungs uptake after 60 min was determined in female Fischer rats after [125I]-labeled compound complexed with bovine serum albumin was injected intravenously; type: functional; procedure, shortened: as §2
Rattus norvegicus [4] = assay: Blood uptake after 2 hr was determined in female Fischer rats after [125I]-labeled compound complexed with bovine serum albumin was injected intravenously; type: functional; procedure, shortened: as §2
Rattus norvegicus [5] = assay: Kidney uptake after 4 hr was determined in female Fischer rats after [125I]-labeled compound complexed with bovine serum albumin was injected intravenously; type: functional; procedure, shortened: as §2
Rattus norvegicus [6] = assay: Liver uptake after 2 hr was determined in female Fischer rats after [125I]-labeled compound complexed with bovine serum albumin was injected intravenously; type: functional; procedure, shortened: as §2
Rattus norvegicus [7] = assay: Kidney uptake after 30 min was determined in female Fischer rats after [125I]-labeled compound complexed with bovine serum albumin was injected intravenously; type: functional; procedure, shortened: as §2
Rattus norvegicus [8] = assay: Kidney uptake after 3 days was determined in female Fischer rats after [125I]-labeled compound complexed with bovine serum albumin was injected intravenously; type: functional; procedure, shortened: as §2
[9] = Ratio of heart to liver uptake after 60 min was determined in female Fischer rats after [125I]-labeled compound complexed with bovine serum albumin was injected intravenously; type: functional; procedure, shortened: as §1
[10] = Ratio of heart to lungs uptake after 120 min was determined in female Fischer rats after [125I]-labeled compound complexed with bovine serum albumin was injected intravenously; type: functional; procedure, shortened: as §1
Rattus norvegicus [11] = assay: Kidney uptake after 1 day was determined in female Fischer rats after [125I]-labeled compound complexed with bovine serum albumin was injected intravenously; type: functional; procedure, shortened: as §2
Rattus norvegicus [12] = assay: Liver uptake after 3 day was determined in female Fischer rats after [125I]-labeled compound complexed with bovine serum albumin was injected intravenously; type: functional; procedure, shortened: as §2
[13] = Ratio of heart to lungs uptake after 5 min was determined in female Fischer rats after [125I]-labeled compound complexed with bovine serum albumin was injected intravenously; type: functional; procedure, shortened: as §1
Rattus norvegicus [14] = assay: Kidney uptake after 60 min was determined in female Fischer rats after [125I]-labeled compound complexed with bovine serum albumin was injected intravenously; type: functional; procedure, shortened: as §2
Rattus norvegicus [15] = assay: Heart uptake after 5 min was determined in female Fischer rats after [125I]-labeled compound complexed with bovine serum albumin was injected intravenously; type: functional; procedure, shortened: as §2
[16] = Ratio of heart to blood uptake after 30 min was determined in female Fischer rats after [125I]-labeled compound complexed with bovine serum albumin was injected intravenously; type: functional; procedure, shortened: as §1
Rattus norvegicus [17] = assay: Kidney uptake after 5 min was determined in female Fischer rats after [125I]-labeled compound complexed with bovine serum albumin was injected intravenously; type: functional; procedure, shortened: as §2
Rattus norvegicus [18] = assay: Heart uptake after 3 day was determined in female Fischer rats after [125I]-labeled compound complexed with bovine serum albumin was injected intravenously; type: functional; procedure, shortened: as §2
[19] = Ratio of heart to kidneys uptake after 240 min was determined in female Fischer rats after [125I]-labeled compound complexed with bovine serum albumin was injected intravenously; type: functional, Heart/Kidney; procedure, shortened: as §1
Rattus norvegicus [20] = assay: Blood uptake after 3 day was determined in female Fischer rats after [125I]-labeled compound complexed with bovine serum albumin was injected intravenously; type: functional; procedure, shortened: as §2
Rattus norvegicus [21] = assay: Lungs uptake after 2 hr was determined in female Fischer rats after [125I]-labeled compound complexed with bovine serum albumin was injected intravenously; type: functional; procedure, shortened: as §2
Rattus norvegicus [22] = assay: Kidneys uptake after 3 days was determined in female Fischer rats after [125I]-labeled compound complexed with bovine serum albumin was injected intravenously; type: functional; procedure, shortened: as §2
Rattus norvegicus [23] = assay: Blood uptake after 3 days was determined in female Fischer rats after [125I]-labeled compound complexed with bovine serum albumin was injected intravenously; type: functional; procedure, shortened: as §2
Rattus norvegicus [24] = assay: Kidneys uptake after 4 hr was determined in female Fischer rats after [125I]-labeled compound complexed with bovine serum albumin was injected intravenously; type: functional; procedure, shortened: as §2
Rattus norvegicus [25] = assay: Kidneys uptake after 60 min was determined in female Fischer rats after [125I]-labeled compound complexed with bovine serum albumin was injected intravenously; type: functional; procedure, shortened: as §2
Rattus norvegicus [26] = assay: Liver uptake after 3 days was determined in female Fischer rats after [125I]-labeled compound complexed with bovine serum albumin was injected intravenously; type: functional; procedure, shortened: as §2
Rattus norvegicus [27] = assay: Kidneys uptake after 1 day was determined in female Fischer rats after [125I]-labeled compound complexed with bovine serum albumin was injected intravenously; type: functional; procedure, shortened: as §2
Rattus norvegicus [28] = assay: Kidneys uptake after 30 min was determined in female Fischer rats after [125I]-labeled compound complexed with bovine serum albumin was injected intravenously; type: functional; procedure, shortened: as §2
Rattus norvegicus [29] = assay: Kidneys uptake after 2 hr was determined in female Fischer rats after [125I]-labeled compound complexed with bovine serum albumin was injected intravenously; type: functional; procedure, shortened: as §2
Rattus norvegicus [30] = assay: Heart uptake after 3 days was determined in female Fischer rats after [125I]-labeled compound complexed with bovine serum albumin was injected intravenously; type: functional; procedure, shortened: as §2
Rattus norvegicus [31] = assay: Kidneys uptake after 5 min was determined in female Fischer rats after [125I]-labeled compound complexed with bovine serum albumin was injected intravenously; type: functional; procedure, shortened: as §2

O=C(O)CCCCCCC[Te]CCCCCCC/C=C/I
Ratio [1]: 2.5 | Injected dose/g (Rattus norvegicus [2]): 1.27% | Injected dose/g (Rattus norvegicus [3]): 1.57% | Injected dose/g (Rattus norvegicus [4]): 0.44% | Injected dose/g (Rattus norvegicus [5]): 1.19% | Injected dose/g (Rattus norvegicus [6]): 4.66% | Injected dose/g (Rattus norvegicus [7]): 1.38% | Injected dose/g (Rattus norvegicus [8]): 0.22% | Ratio [9]: 1.06 | Ratio [10]: 2.7 | Injected dose/g (Rattus norvegicus [11]): 0.59% | Injected dose/g (Rattus norvegicus [12]): 0.64% | Ratio [13]: 2.9 | Injected dose/g (Rattus norvegicus [14]): 1.52% | Injected dose/g (Rattus norvegicus [15]): 4.83% | Ratio [16]: 8 | Injected dose/g (Rattus norvegicus [17]): 1.58% | Injected dose/g (Rattus norvegicus [18]): 0.28% | Ratio [19]: 2.9 | Injected dose/g (Rattus norvegicus [20]): 0.21% | Injected dose/g (Rattus norvegicus [21]): 1.43%

O=C(O)CCCCCCCCC[Te]CCCCC/C=C/I
Ratio [1]: 1.6 | Injected dose/g (Rattus norvegicus [22]): 0.21% | Injected dose/g (Rattus norvegicus [23]): 0.34% | Injected dose/g (Rattus norvegicus [3]): 2.07% | Injected dose/g (Rattus norvegicus [4]): 0.81% | Injected dose/g (Rattus norvegicus [6]): 3.47% | Injected dose/g (Rattus norvegicus [24]): 1.42% | Injected dose/g (Rattus norvegicus [25]): 1.92% | Injected dose/g (Rattus norvegicus [26]): 0.19% | Ratio [9]: 0.7 | Injected dose/g (Rattus norvegicus [27]): 0.62% | Ratio [10]: 1.9 | Ratio [13]: 1.2 | Injected dose/g (Rattus norvegicus [28]): 1.85% | Injected dose/g (Rattus norvegicus [15]): 3.09% | Ratio [16]: 5 | Injected dose/g (Rattus norvegicus [29]): 1.51% | Injected dose/g (Rattus norvegicus [30]): 0.34% | Ratio [19]: 1.7 | Injected dose/g (Rattus norvegicus [31]): 2.22% | Injected dose/g (Rattus norvegicus [21]): 2.02%
